{"data": "Measurements from different studies", "note": "Lines come from different studies, so protocols differ."}
{"Compound": "O=C1NC(=S)S/C1=C\\c1c2ccccc2c(-c2ccc(N(c3ccccc3)c3ccccc3)cc2)c2ccccc12", "organism": "Bacillus cereus", "test": "microbial killing, broth dilution", "system": "ATCC10876", "endpoint": "MBC", "result": "> 1000 µg/mL"}
{"Compound": "COc1ccc(-c2cc(=O)c3c(O)cc(O[C@@H]4O[C@H](CO)[C@@H](O)[C@H](O)[C@H]4O)cc3o2)cc1O", "organism": "Helicobacter pylori", "test": "microbial growth, broth dilution", "setting": "62.5 µg/mL", "endpoint": "inhibition", "result": "100%"}
{"Compound": "CCn1cc(C(=O)O)c(=O)c2ccc(C)nc21", "organism": "Salmonella enterica", "test": "microbial growth", "setting": "20 h, pH 7", "endpoint": "MIC", "result": "2 µg/mL"}
{"Compound": "COC(=O)c1ccc(O)cc1", "organism": "Helicobacter pylori", "test": "microbial growth, broth dilution", "setting": "15.63 µg/mL", "endpoint": "inhibition", "result": "100%"}
{"Compound": "CCN1CCN(c2cc3c(cc2F)c(=O)c(C(=O)O)cn3C2CC2)CC1", "organism": "Salmonella enterica", "test": "microbial growth", "system": "ENTERITIDIS", "setting": "20 h, pH 5.5", "endpoint": "MIC", "result": "0.25 µg/mL"}
{"Compound": "O=C(O)CN1C(=O)/C(=C/c2c3ccccc3c(-c3ccc(N(c4ccccc4)c4ccccc4)cc3)c3ccccc23)SC1=S", "organism": "Bacillus cereus", "test": "microbial growth, broth dilution", "system": "ATCC10876", "endpoint": "MIC", "result": "> 1000 µg/mL"}
{"Compound": "C[C@@H](O)[C@H]1C(=O)N2C(C(=O)O)=C(S[C@@H]3CN[C@H](C(=O)N(C)C)C3)[C@H](C)[C@H]12", "organism": "Salmonella enterica", "test": "microbial growth, broth dilution", "setting": "clinical isolate", "endpoint": "MIC", "result": "≤ 0.5 µg/mL"}
{"Compound": "C=C[C@@]1(C)C=C2CC[C@@H]3[C@](C)(CCC[C@@]3(C)C(=O)O)[C@H]2CC1", "organism": "Helicobacter pylori", "test": "microbial growth, broth dilution", "setting": "15.63 µg/mL", "endpoint": "inhibition", "result": "86.3%"}
{"Compound": "CO/N=C(\\C(=O)N[C@@H]1C(=O)N2C(C(=O)O)=C(CSc3nc(=O)c(=O)[nH]n3C)CS[C@H]12)c1csc(N)n1", "organism": "Salmonella enterica", "test": "microbial growth", "system": "ENTERITIDIS", "setting": "20 h, pH 7", "endpoint": "MIC", "result": "0.0625 µg/mL"}
{"Compound": "O=C(O)CN1C(=O)/C(=C/c2ccc(-c3ccc(N(c4ccccc4)c4ccccc4)cc3)cc2)NC1=S", "organism": "Bacillus cereus", "test": "microbial killing, broth dilution", "system": "ATCC10876", "endpoint": "MBC", "result": "250 µg/mL"}
{"Compound": "COc1c(N2C[C@@H]3CCCN[C@@H]3C2)c(F)cc2c(=O)c(C(=O)O)cn(C3CC3)c12", "organism": "Salmonella enterica", "test": "microbial growth", "system": "ATCC13311 TYPHIMURIUM", "endpoint": "MIC90", "result": "0.49 µg/mL"}
{"Compound": "O=C(O)c1cn(C2CC2)c2cc(N3CCNCC3)c(F)cc2c1=O", "organism": "Salmonella enterica", "test": "microbial growth", "system": "ENTERITIDIS", "setting": "20 h, pH 7", "endpoint": "MIC", "result": "0.0156 µg/mL"}
{"Compound": "O=C(O)CN1C(=O)/C(=C/c2ccc(-c3ccc(N(c4ccccc4)c4ccccc4)cc3)c3ccccc23)SC1=S", "organism": "Bacillus cereus", "test": "microbial killing, broth dilution", "system": "ATCC10876", "endpoint": "MBC", "result": "> 1000 µg/mL"}
{"Compound": "[H]/N=C(/N)N[C@H]1[C@H](O)[C@@H](O)[C@H](O[C@@H]2O[C@@H](C)[C@](O)(C=O)[C@H]2O[C@@H]2O[C@@H](CO)[C@H](O)[C@@H](O)[C@@H]2NC)[C@@H](N/C(N)=N\\[H])[C@@H]1O", "organism": "Salmonella enterica", "test": "microbial growth", "setting": "20 h, pH 7.2", "endpoint": "MIC", "result": "8 µg/mL"}
{"Compound": "COc1cc([C@H]2OC[C@H]3[C@@H]2CO[C@@H]3c2cc(OC)c(O)c(OC)c2)cc(OC)c1O", "organism": "Helicobacter pylori", "test": "microbial growth, broth dilution", "setting": "31.25 µg/mL", "endpoint": "inhibition", "result": "100%"}
{"Compound": "O=C(O)CN1C(=O)/C(=C/c2c3ccccc3c(-c3ccc(N(c4ccccc4)c4ccccc4)cc3)c3ccccc23)NC1=S", "organism": "Bacillus cereus", "test": "microbial killing, broth dilution", "system": "ATCC10876", "endpoint": "MBC", "result": "> 1000 µg/mL"}
{"Compound": "O=c1cc(-c2ccc(O)cc2)oc2cc(O)cc(O)c12", "organism": "Helicobacter pylori", "test": "microbial growth, broth dilution", "setting": "125 µg/mL", "endpoint": "inhibition", "result": "100%"}
{"Compound": "CC1(C)S[C@@H]2[C@H](NC(=O)[C@H](N)c3ccccc3)C(=O)N2[C@H]1C(=O)O", "organism": "Salmonella enterica", "test": "microbial growth, agar dilution", "system": "ATCC13311 TYPHIMURIUM", "setting": "26.93 µM", "endpoint": "inhibition", "result": "100%"}
{"Compound": "CNC1=C([N+](=O)[O-])C2(C(=O)Nc3ccccc32)C2=C(O1)C(=O)c1ccccc1C2=O (stereo not shown)", "organism": "Salmonella enterica", "test": "microbial killing", "system": "TYPHIMURIUM", "endpoint": "MBC", "result": "≤ 1000 µg/mL"}
{"Compound": "O=C(N[C@H](CO)[C@H](O)c1ccc([N+](=O)[O-])cc1)C(Cl)Cl", "organism": "Salmonella enterica", "test": "microbial growth", "setting": "20 h, pH 5.5", "endpoint": "MIC", "result": "2 µg/mL"}
{"Compound": "O=c1cc(-c2ccc(O)c(O)c2)oc2cc(O)cc(O)c12", "organism": "Helicobacter pylori", "test": "microbial growth, broth dilution", "setting": "31.25 µg/mL", "endpoint": "inhibition", "result": "100%"}
{"Compound": "O=C1NC(=S)N/C1=C\\c1ccc(-c2ccc(N(c3ccccc3)c3ccccc3)cc2)cc1", "organism": "Bacillus cereus", "test": "microbial growth, broth dilution", "system": "ATCC10876", "endpoint": "MIC", "result": "> 1000 µg/mL"}
{"Compound": "Cc1cc(NS(=O)(=O)c2ccc(N)cc2)no1", "organism": "Salmonella enterica", "test": "microbial growth", "system": "ENTERITIDIS", "setting": "20 h, pH 7", "endpoint": "MIC", "result": "64 µg/mL"}
{"Compound": "O=C1NC(=S)N/C1=C\\c1c2ccccc2c(-c2ccc(N(c3ccccc3)c3ccccc3)cc2)c2ccccc12", "organism": "Bacillus cereus", "test": "microbial killing, broth dilution", "system": "ATCC10876", "endpoint": "MBC", "result": "> 1000 µg/mL"}
{"Compound": "CS(=O)(=O)c1ccc([C@@H](O)[C@@H](CF)NC(=O)C(Cl)Cl)cc1", "organism": "Salmonella enterica", "test": "microbial growth", "system": "ENTERITIDIS", "setting": "20 h, pH 7", "endpoint": "MIC", "result": "4 µg/mL"}
